Here are results for 66 compounds from PubChem BioAssay AID624316 (Broad Institute, 2012).

Several values for one entry are separate records, joined by “and”; a condition that tells them apart may be missing. Identical values can stand only once. Activity calls are given as the source filed them.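 How the source made its calls: active means compounds lowering reporter light with a fitted AC50 at or below twice their top valid dose; inconclusive means flat partial inhibition or an unreliable curve fit; inactive means the rest.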

The test deals with SK-MEL-5 TRPM1 promoter luciferase reporter, 24 h. The test is described as follows: TRPM1 promoter luciferase signal reduction, dose response, MITF inhibitor project, cell-based, SK-MEL-5, dry powder samples, set 4 (AID 624316). The method in brief:
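Test system: SK-MEL-5 melanoma line stably carrying TRPM1 promoter–luciferase reporter; buffer or medium: DMEM without phenol red plus 10% FBS; dosing: compounds pinned into wells as DMSO solutions; timing: 24 h compound treatment at 37 °C; measured by: SteadyGlo luciferase luminescence; benchmarks: parthenolide as positive control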
In general, AC50 refers to the concentration giving half of the maximal activity seen. Consider `C=CCNC1=C(NS(=O)(=O)c2cccs2)C(=O)c2ccccc2C1=O`, for which the AC50 was 12 µM. As to `O=C1C(NS(=O)(=O)c2ccc(Br)cc2)=C(N2CCOCC2)C(=O)c2ccccc21`, the AC50 is 6.87 µM.

Take `C=CCNC1=C(N2CCCCC2)C(=O)c2ccccc2C1=O`: the AC50 is 0.538 µM. Regarding `COC1=C(NS(=O)(=O)c2ccccc2)C(=O)c2ccccc2C1=O`, the concentration at half-maximal activity (AC50) is 6.65 µM. Then `CC(=O)NC1=C(c2ccccc2)C(=O)c2ccccc2C1=O`, with 5.51 µM; and `CCN1CCN(C2=C(N(C)C(C)=O)C(=O)c3ccccc3C2=O)CC1`, with 0.367 µM; and `O=C1C(Nc2ccccc2)=C(N2CCCCC2)C(=O)c2ccccc21`, with 2.78 µM.

In the case of `C=CCNC1=C(Cl)C(=O)c2ccccc2C1=O`, the AC50 was 1.67 µM and 2.18 µM. Then `COc1ccc(C2=C(NC(=O)c3ccccc3OC)C(=O)c3ccccc3C2=O)cc1`, with 15.7 µM. As to `C[C@@H](NC1=C(Nc2ccccc2)C(=O)c2ccccc2C1=O)c1ccccc1`, the concentration at half-maximal activity (AC50) was 9.76 µM. With `COc1ccc(C2=C(N)C(=O)c3ccccc3C2=O)cc1`, the AC50 is 25.1 µM. For `CN1CCN(C2=C(NS(=O)(=O)c3cccs3)C(=O)c3ccccc3C2=O)CC1`, the AC50 was 2.06 µM.

As to `CCN(CC)CCNC1=C(Nc2ccccc2)C(=O)c2ccccc2C1=O`, the AC50 is 1.66 µM. In the case of `CN1CCN(C2=C(NS(=O)(=O)c3ccccc3)C(=O)c3ccccc3C2=O)CC1`, the AC50 was 0.614 µM. Then `COc1ccc(C2=C(NC(=O)c3cccc(Cl)c3)C(=O)c3ccccc3C2=O)cc1`, with 19.9 µM.

`COc1ccc(C2=C(NC(=O)c3ccccc3Cl)C(=O)c3ccccc3C2=O)cc1`: the AC50 is 6.21 µM. For the compound `C=CCNC1=C(Nc2ccccc2)C(=O)c2ccccc2C1=O`, the AC50 was 12.4 µM. Then `Cc1ccc(C(=O)NC2=C(c3ccc(OC(F)(F)F)cc3)C(=O)c3ccccc3C2=O)o1`, with 15.4 µM; and `CC(=O)NC1=C(c2ccc3c(c2)oc2ccccc23)C(=O)c2ccccc2C1=O`, with 1.59 µM.

As to `O=C(NC1=C(c2ccc(OC(F)(F)F)cc2)C(=O)c2ccccc2C1=O)c1ccccc1`, the concentration at half-maximal activity (AC50) was 32 µM. Turning to `O=C1C(NS(=O)(=O)c2ccc(Br)cc2)=C(N2CCCCC2)C(=O)c2ccccc21`, the AC50 was 14.2 µM. Take `COc1ccc(C(=O)NC2=C(c3ccc(OC)cc3)C(=O)c3ccccc3C2=O)cc1`: the AC50 is 8.59 µM.

Consider `C=CCNC1=C(NC(=O)c2ccccc2)C(=O)c2ccccc2C1=O`, for which the AC50 is 11.7 µM. Then `O=C1C(NS(=O)(=O)c2ccc(Br)cc2)=C(c2ccccc2)C(=O)c2ccccc21`, with 24 µM; and `COc1ccc(C2=C(NC(=O)c3cccc(OC)c3)C(=O)c3ccccc3C2=O)cc1`, with 11.4 µM; and `C=CCNC1=C(NCCCN(CC)CC)C(=O)c2ccccc2C1=O`, with 3.12 µM.

`COc1ccc(C(=O)NC2=C(c3ccc(OC(F)(F)F)cc3)C(=O)c3ccccc3C2=O)cc1`: the AC50 was 35.5 µM.

`CCN1CCN(C2=C(NC(=O)c3ccccc3)C(=O)c3ccccc3C2=O)CC1`: the AC50 is 0.582 µM. With `O=C1C=C(Nc2ccccc2)C(=O)c2ccccc21`, the AC50 was 4.07 µM. Take `O=C1C(NS(=O)(=O)c2ccccc2)=C(N2CCCCC2)C(=O)c2ccccc21`: the AC50 is 28.3 µM.

In the case of `O=C1C(NS(=O)(=O)c2ccccc2)=C(N2CCOCC2)C(=O)c2ccccc21`, the AC50 is 18.5 µM. As for `NC1=C(c2ccc(OC(F)(F)F)cc2)C(=O)c2ccccc2C1=O`, the AC50 is 16.3 µM. Then `CC(=O)N(C)C1=C(N2CCCCC2)C(=O)c2ccccc2C1=O`, with 0.7 µM; and `CC(=O)N(C)C1=C(N2CCN(C)CC2)C(=O)c2ccccc2C1=O`, with 0.372 µM; and `O=C1C(Nc2ccccc2)=C(N2CCN(c3ccccc3)CC2)C(=O)c2ccccc21`, with 8.06 µM. `COc1ccc(C2=C(NC(=O)c3ccc(OC)cc3-c3cccc(OC)c3)C(=O)c3ccccc3C2=O)cc1`: the AC50 is > 70 µM (inactive). Turning to `CN1CCN(C2=C(NC(=O)c3ccc(Br)cc3)C(=O)c3ccccc3C2=O)CC1`, the AC50 is 0.921 µM. For the compound `O=C1C(NS(=O)(=O)c2ccc(Br)s2)=C(N2CCOCC2)C(=O)c2ccccc21`, the AC50 is 19.9 µM.

On to `O=C1C(NS(=O)(=O)c2ccc(Br)cc2)=C(c2ccc(OC(F)(F)F)cc2)C(=O)c2ccccc21`, for which the half-maximal activity concentration (AC50) was 12 µM. Regarding `NC1=CC(=O)c2ccccc2C1=O`, the AC50 is 1.41 µM. Consider `CC(=O)NC1=C(c2ccc(Cl)cc2)C(=O)c2ccccc2C1=O`, for which the AC50 is 5.17 µM.

Regarding `COc1ccc(C(=O)NC2=C(c3ccccc3)C(=O)c3ccccc3C2=O)cc1`, the AC50 is 10.9 µM. Then `CCN1CCN(C2=C(NS(=O)(=O)c3ccc(Br)s3)C(=O)c3ccccc3C2=O)CC1`, with 4.1 µM. `CC1CCN(CC(CS(=O)(=O)c2ccc([N+](=O)[O-])cc2)N2CCC(C)CC2)CC1` (stereo unspecified): the concentration at half-maximal activity (AC50) is 4.72 µM. Then `COc1ccc(C2=C(NC(C)=O)C(=O)c3ccccc3C2=O)cc1`, with 5.44 µM; and `COc1ccc(C2=C(NC(=O)c3ccc(Cl)cc3)C(=O)c3ccccc3C2=O)cc1`, with 16.4 µM.

With `O=C(NC1=C(N2CCCCC2)C(=O)c2ccccc2C1=O)c1ccc(Br)cc1`, the AC50 is 36.2 µM. On to `O=C1C(NS(=O)(=O)c2cccs2)=C(N2CCCCC2)C(=O)c2ccccc21`, for which the AC50 was 21.7 µM.

`O=C(NC1=C(c2ccc(Oc3ccccc3)cc2)C(=O)c2ccccc2C1=O)c1ccccc1`: the AC50 is > 70 µM (inactive). Then `O=C(NC1=C(c2ccc(OC(F)(F)F)cc2)C(=O)c2ccccc2C1=O)c1ccc(Br)cc1`, with 20.5 µM; and `COc1ccc(S(=O)(=O)N(C(C)=O)c2ccc(OC(C)=O)c3ccccc23)cc1[N+](=O)[O-]`, with 6.67 µM.

For `C=CCNC1=C(NCCN(CC)CC)C(=O)c2ccccc2C1=O`, the concentration at half-maximal activity (AC50) is 1.75 µM.

As to `CCN1CCN(C2=C(NS(=O)(=O)c3ccc(Br)cc3)C(=O)c3ccccc3C2=O)CC1`, the AC50 was 4.06 µM.

Take `O=C1C(NCCCN2CCOCC2)=C(Nc2ccccc2)C(=O)c2ccccc21`: the AC50 was 4.03 µM. Then `O=C1C(NS(=O)(=O)c2ccc(Br)s2)=C(N2CCSCC2)C(=O)c2ccccc21`, with 20.5 µM; and `CN1CCN(C2=C(NS(=O)(=O)c3ccc(Br)s3)C(=O)c3ccccc3C2=O)CC1`, with 2.57 µM; and `O=C(NC1=C(N2CCN(c3ccccc3)CC2)C(=O)c2ccccc2C1=O)c1ccccc1`, with 15 µM. As to `O=C(NC1=C(Cl)C(=O)c2ccccc2C1=O)c1ccccc1`, the AC50 was 0.854 µM. Then `CN1CCN(C2=C(Nc3ccccc3)C(=O)c3ccccc3C2=O)CC1`, with 4.78 µM; and `CCN1CCN(C2=C(NS(=O)(=O)c3cccs3)C(=O)c3ccccc3C2=O)CC1`, with 1.73 µM; and `COc1cccc(C2=C(NC(=O)c3ccccc3)C(=O)c3ccccc3C2=O)c1`, with 13.9 µM. Take `O=C(CNc1cccc2ccccc12)N/N=C/c1ccc([N+](=O)[O-])o1`: the AC50 is 1.67 µM. As to `O=C(NC1=C(c2ccc(OC(F)(F)F)cc2)C(=O)c2ccccc2C1=O)c1ccco1`, the AC50 is 21 µM.

`O=C1C(NS(=O)(=O)c2ccc(Br)s2)=C(N2CCCCC2)C(=O)c2ccccc21`: the AC50 was 19.3 µM.

Turning to `O=C(NC1=C(N2CCSCC2)C(=O)c2ccccc2C1=O)c1ccccc1`, the AC50 was 3.61 µM.

Turning to `CCN1CCN(C2=C(NC(=O)c3ccc(Br)cc3)C(=O)c3ccccc3C2=O)CC1`, the AC50 is 0.566 µM.
